In ChEMBL document CHEMBL3779810, “Potent, Selective, and Orally Bioavailable Inhibitors of VPS34 Provide Chemical Tools to Modulate Autophagy in Vivo” (ACS Med Chem Lett, 2016):
Active and inactive are the calls of the source. The rule behind the calls is not given here.

Legend:
[1] = molecular target: T1, Phosphatidylinositol 3-kinase catalytic subunit type 3 (Homo sapiens, UniProt Q8NEB9); experiment: Inhibition of VPS34 in human DLD1 cells assessed as prevention of NCOA4 protein degradation at 1 to 10 uM incubated for 24 hrs by Western blot analysis; assay type: cell-based; details: DLD-1
T1 sequence (Q8NEB9 whole entry): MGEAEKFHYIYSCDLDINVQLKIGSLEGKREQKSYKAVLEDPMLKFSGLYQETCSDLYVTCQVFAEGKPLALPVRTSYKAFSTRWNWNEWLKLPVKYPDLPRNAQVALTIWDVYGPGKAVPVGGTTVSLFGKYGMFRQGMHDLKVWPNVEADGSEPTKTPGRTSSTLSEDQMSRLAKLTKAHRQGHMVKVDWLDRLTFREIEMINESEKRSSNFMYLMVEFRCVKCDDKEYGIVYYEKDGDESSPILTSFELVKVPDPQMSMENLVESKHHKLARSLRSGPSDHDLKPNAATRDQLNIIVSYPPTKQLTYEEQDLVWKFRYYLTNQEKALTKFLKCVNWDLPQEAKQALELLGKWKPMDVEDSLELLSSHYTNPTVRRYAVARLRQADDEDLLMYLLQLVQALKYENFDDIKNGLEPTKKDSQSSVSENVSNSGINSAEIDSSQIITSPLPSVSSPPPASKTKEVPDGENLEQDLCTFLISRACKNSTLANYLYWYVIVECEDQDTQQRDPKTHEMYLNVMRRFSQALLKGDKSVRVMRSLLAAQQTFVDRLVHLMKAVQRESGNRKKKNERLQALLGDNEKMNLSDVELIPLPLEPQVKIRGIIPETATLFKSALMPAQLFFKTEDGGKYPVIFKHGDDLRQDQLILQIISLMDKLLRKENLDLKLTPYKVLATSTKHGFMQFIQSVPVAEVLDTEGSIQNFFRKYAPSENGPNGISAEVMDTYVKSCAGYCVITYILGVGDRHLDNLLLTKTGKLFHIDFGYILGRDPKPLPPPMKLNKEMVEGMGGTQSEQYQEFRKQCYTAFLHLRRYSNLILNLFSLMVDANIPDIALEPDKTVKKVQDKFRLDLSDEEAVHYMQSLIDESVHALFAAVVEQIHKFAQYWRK

[2] = molecular target: T1, Phosphatidylinositol 3-kinase catalytic subunit type 3; experiment: Inhibition of VPS34 in human DLD1 cells assessed as prevention of p62 degradation at 1 to 10 uM incubated for 24 hrs by Western blot analysis; assay type: cell-based; details: DLD-1
[3] = molecular target: T1, Phosphatidylinositol 3-kinase catalytic subunit type 3; experiment: Inhibition of VPS34 in human DLD1 cells assessed as prevention of NDP52 protein degradation at 1 to 10 uM incubated for 24 hrs by Western blot analysis; assay type: cell-based; details: DLD-1
[4] = molecular target: T1, Phosphatidylinositol 3-kinase catalytic subunit type 3; experiment: Inhibition of VPS34 in human DLD1 cells assessed as prevention of FTH1 protein degradation at 1 to 10 uM incubated for 24 hrs by Western blot analysis; assay type: cell-based; details: DLD-1
[5] = molecular target: T1, Phosphatidylinositol 3-kinase catalytic subunit type 3; experiment: Inhibition of VPS34 in human DLD1 cells assessed as prevention of NBR1 protein degradation at 1 to 10 uM incubated for 24 hrs by Western blot analysis; assay type: cell-based; details: DLD-1
[6] = Intrinsic clearance in mouse liver microsomes by LC-MS/MS analysis; assay type: ADME; details: read-out: CLH
[7] = molecular target: T1, Phosphatidylinositol 3-kinase catalytic subunit type 3; experiment: Inhibition of VPS34 in human U2OS cells incubated for 2 hrs by GFP-FYVE reporter gene assay; assay type: cell-based
[8] = molecular target: T2, Phosphatidylinositol 4,5-bisphosphate 3-kinase catalytic subunit delta isoform (Homo sapiens, UniProt O00329); experiment: Inhibition of PI3Kdelta (unknown origin)
T2 sequence (O00329 whole entry): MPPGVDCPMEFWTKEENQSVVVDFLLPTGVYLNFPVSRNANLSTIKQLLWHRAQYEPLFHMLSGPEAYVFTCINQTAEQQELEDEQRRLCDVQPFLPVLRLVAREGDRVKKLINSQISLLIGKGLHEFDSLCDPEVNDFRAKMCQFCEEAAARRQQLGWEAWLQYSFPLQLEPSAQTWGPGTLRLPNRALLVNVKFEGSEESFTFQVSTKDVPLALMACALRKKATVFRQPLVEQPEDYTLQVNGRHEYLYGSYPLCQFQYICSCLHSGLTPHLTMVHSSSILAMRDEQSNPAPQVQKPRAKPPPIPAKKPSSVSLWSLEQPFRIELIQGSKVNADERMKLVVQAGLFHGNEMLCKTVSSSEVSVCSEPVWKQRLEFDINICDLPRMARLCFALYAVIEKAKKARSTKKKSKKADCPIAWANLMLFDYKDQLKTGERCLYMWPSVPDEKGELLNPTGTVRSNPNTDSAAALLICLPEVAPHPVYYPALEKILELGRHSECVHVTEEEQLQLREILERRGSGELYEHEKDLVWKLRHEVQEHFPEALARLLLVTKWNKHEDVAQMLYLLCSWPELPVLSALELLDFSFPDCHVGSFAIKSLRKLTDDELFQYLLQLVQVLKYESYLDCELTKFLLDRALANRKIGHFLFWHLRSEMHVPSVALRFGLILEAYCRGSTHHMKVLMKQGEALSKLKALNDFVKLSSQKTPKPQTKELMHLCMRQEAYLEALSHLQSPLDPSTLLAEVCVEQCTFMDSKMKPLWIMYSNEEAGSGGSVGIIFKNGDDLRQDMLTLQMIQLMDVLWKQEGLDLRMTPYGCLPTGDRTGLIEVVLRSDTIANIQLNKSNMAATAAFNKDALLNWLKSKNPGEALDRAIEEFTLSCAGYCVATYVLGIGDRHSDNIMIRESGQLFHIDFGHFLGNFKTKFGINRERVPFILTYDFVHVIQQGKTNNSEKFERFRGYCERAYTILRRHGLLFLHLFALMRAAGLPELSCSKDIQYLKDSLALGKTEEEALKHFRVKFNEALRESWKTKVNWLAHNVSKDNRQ

[9] = molecular target: T1, Phosphatidylinositol 3-kinase catalytic subunit type 3; experiment: Inhibition of recombinant human VPS34 using L-alpha-phosphatidylinositol as substrate incubated for 10 mins by luminescence based ATP detection assay
Summary of the method: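 VPS34 biochemical IC50 was measured with a luminescence-based ATP detection read-out.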

[10] = molecular target: Phosphatidylinositol 4,5-bisphosphate 3-kinase catalytic subunit beta isoform (Homo sapiens, UniProt P42338); experiment: Inhibition of PI3Kbeta (unknown origin)
Phosphatidylinositol 4,5-bisphosphate 3-kinase catalytic subunit beta isoform, sequence (P42338 whole entry, canonical isoform): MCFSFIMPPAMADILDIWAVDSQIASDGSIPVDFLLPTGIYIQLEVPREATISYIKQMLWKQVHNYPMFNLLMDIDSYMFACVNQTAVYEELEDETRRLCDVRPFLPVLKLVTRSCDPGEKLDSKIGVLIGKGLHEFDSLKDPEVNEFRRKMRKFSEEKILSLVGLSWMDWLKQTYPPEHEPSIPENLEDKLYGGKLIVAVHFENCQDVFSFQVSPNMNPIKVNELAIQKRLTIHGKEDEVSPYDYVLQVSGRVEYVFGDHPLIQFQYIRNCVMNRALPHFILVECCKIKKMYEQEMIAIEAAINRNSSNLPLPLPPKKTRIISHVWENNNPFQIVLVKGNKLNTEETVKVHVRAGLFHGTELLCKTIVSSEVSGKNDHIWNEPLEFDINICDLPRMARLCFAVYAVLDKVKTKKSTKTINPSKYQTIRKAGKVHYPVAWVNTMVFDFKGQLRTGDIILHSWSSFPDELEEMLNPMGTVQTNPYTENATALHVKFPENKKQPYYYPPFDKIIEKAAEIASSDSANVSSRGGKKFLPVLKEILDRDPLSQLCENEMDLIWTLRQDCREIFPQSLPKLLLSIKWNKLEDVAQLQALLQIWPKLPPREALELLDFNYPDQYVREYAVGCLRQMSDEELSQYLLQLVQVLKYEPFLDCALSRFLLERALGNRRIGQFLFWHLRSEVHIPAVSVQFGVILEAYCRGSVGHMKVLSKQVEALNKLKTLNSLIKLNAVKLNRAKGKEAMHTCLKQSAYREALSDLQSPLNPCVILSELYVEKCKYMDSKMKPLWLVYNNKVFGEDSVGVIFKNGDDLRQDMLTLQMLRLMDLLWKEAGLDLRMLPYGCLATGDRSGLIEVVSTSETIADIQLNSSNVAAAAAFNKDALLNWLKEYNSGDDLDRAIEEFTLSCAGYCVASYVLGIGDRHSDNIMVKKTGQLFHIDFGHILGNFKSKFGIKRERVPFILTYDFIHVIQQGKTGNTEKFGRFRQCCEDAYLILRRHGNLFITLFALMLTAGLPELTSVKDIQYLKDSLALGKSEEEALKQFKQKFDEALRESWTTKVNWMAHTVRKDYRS

[11] = molecular target: Phosphatidylinositol 4,5-bisphosphate 3-kinase catalytic subunit gamma isoform (Homo sapiens, UniProt P48736); experiment: Inhibition of PI3Kgamma (unknown origin)
Phosphatidylinositol 4,5-bisphosphate 3-kinase catalytic subunit gamma isoform, sequence (P48736 whole entry, canonical isoform): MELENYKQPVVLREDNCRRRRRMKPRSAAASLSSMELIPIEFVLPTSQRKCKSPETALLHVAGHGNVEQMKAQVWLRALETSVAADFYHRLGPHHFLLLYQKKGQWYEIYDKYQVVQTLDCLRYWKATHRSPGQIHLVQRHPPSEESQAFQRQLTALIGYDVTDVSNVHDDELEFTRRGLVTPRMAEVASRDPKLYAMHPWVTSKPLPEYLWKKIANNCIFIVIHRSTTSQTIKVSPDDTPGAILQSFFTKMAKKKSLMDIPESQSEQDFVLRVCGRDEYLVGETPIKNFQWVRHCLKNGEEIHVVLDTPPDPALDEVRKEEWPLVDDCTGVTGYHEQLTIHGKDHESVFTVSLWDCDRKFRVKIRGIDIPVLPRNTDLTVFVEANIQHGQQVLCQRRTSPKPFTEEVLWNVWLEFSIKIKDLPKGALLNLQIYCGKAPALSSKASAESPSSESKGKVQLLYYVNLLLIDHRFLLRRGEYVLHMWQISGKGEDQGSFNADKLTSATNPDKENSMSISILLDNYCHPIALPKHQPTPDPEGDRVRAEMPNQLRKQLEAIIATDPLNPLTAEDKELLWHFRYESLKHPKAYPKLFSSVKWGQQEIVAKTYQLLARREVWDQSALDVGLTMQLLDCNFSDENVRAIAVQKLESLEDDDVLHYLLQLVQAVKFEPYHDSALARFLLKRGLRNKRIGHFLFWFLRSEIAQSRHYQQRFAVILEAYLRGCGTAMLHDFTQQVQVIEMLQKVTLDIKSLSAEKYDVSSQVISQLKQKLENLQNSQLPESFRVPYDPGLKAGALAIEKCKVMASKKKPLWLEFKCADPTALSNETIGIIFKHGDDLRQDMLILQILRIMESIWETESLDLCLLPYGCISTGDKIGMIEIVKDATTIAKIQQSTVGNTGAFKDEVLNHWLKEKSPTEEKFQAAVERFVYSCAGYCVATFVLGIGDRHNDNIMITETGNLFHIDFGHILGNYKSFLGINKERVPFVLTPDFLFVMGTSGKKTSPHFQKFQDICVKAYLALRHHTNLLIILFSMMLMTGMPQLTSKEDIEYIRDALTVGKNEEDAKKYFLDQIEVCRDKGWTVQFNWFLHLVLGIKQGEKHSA

[12] = molecular target: Phosphatidylinositol 4,5-bisphosphate 3-kinase catalytic subunit alpha isoform (Homo sapiens, UniProt P42336); experiment: Inhibition of PI3Kalpha (unknown origin)
Phosphatidylinositol 4,5-bisphosphate 3-kinase catalytic subunit alpha isoform, sequence (P42336 whole entry, canonical isoform): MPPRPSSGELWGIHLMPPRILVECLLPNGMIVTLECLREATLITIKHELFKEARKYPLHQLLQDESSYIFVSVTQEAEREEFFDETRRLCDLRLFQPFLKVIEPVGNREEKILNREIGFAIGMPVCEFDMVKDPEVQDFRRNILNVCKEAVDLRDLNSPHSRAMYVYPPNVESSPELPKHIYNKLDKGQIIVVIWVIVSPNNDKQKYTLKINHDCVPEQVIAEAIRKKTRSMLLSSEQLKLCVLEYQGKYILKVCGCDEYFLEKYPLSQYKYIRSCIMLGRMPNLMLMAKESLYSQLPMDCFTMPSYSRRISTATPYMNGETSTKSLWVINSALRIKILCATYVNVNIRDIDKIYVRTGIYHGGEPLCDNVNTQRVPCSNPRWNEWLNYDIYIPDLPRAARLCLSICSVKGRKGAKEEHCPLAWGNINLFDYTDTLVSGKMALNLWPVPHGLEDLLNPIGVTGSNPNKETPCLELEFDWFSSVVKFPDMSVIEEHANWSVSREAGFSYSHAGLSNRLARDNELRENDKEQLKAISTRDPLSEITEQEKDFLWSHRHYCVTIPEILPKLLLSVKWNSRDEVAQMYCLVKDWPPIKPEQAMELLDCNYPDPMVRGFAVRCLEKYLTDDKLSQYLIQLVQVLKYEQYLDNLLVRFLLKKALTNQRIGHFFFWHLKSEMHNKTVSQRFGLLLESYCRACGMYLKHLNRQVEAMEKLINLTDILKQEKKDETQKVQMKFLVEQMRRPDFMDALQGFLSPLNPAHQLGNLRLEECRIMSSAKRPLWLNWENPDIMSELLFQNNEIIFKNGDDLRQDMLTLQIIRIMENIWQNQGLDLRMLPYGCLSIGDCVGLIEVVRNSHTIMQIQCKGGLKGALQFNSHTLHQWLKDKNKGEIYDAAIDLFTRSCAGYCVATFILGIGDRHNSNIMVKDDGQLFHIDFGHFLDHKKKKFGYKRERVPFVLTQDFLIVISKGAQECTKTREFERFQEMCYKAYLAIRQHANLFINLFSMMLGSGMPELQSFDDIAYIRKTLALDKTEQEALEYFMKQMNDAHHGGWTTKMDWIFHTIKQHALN

[13] = molecular target: Phosphatidylinositol 4-kinase beta (Homo sapiens, UniProt Q9UBF8); experiment: Inhibition of PI4Kbeta (unknown origin)
Phosphatidylinositol 4-kinase beta, sequence (Q9UBF8 whole entry): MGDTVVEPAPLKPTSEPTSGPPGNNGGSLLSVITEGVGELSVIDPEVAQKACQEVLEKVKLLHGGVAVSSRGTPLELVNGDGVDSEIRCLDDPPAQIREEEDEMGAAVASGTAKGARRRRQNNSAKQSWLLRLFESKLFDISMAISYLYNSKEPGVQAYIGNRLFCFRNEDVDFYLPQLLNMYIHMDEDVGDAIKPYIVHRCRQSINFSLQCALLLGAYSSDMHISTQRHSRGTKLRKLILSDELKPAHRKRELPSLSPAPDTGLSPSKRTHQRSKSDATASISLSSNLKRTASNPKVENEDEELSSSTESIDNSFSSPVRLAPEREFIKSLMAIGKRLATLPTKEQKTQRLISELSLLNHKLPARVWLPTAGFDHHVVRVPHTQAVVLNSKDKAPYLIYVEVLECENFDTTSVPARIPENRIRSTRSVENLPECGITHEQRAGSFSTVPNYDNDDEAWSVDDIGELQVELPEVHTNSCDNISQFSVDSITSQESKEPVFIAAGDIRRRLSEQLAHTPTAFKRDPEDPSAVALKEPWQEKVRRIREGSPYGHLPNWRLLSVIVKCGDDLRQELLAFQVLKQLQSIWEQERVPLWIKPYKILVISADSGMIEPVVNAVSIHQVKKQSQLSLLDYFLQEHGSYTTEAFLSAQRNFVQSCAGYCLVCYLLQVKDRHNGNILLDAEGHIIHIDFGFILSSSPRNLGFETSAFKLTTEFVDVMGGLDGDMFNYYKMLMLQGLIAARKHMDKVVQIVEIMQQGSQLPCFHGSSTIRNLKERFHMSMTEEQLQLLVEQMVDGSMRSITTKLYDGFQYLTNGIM

[14] = Volume of distribution at steady state in C57BL/6 mouse at 2 mg/kg, iv; assay type: ADME, organism-based; details: in vivo, read-out: Vdss
Summary of the method: (§1)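 Pharmacokinetics in C57BL/6 mice after a single dose, either intravenous at 2 mg/kg or oral at 10 mg/kg. Mean parameters reported: AUCinf, CL, Vdss, t1/2, Tmax, Cmax and F. Clearance was also expressed as a percentage of hepatic blood flow.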

[15] = molecular target: T1, Phosphatidylinositol 3-kinase catalytic subunit type 3; experiment: Inhibition of VPS34 in human DLD1 cells assessed as increase in LC3-2 protein expression at 1 to 10 uM incubated for 24 hrs by Western blot analysis; assay type: cell-based; details: DLD-1
[16] = Oral bioavailability in C57BL/6 mouse at 10 mg/kg; assay type: ADME, organism-based; details: in vivo; summary of the method: as §1
[17] = AUC (0 to infinity) in C57BL/6 mouse at 2 mg/kg, iv; assay type: ADME, organism-based; set-up: dose 2 mg/kg, route intravenous, time infinity; details: in vivo; summary of the method: as §1
RKO = experiment: Antitumor activity against human RKO cells xenografted in athymic nude mouse assessed as reduction in tumor volume at 50 mg/kg, po bid for 7 days; assay type: functional, organism-based
[18] = Clearance in C57BL/6 mouse at 2 mg/kg, iv; assay type: ADME, organism-based; details: in vivo; summary of the method: as §1
[19] = molecular target: T1, Phosphatidylinositol 3-kinase catalytic subunit type 3; experiment: Inhibition of VPS34 in human DLD1 cells assessed as increase in LC3-1 protein expression at 1 to 10 uM incubated for 24 hrs by Western blot analysis; assay type: cell-based; details: DLD-1
[20] = Cmax in C57BL/6 mouse at 10 mg/kg, po; assay type: ADME, organism-based; set-up: dose 10 mg/kg, route oral; details: in vivo; summary of the method: as §1
Homo sapiens [21] = species: Homo sapiens; experiment: Selectivity ratio of IC50 for TAK1 (unknown origin) to recombinant human VPS34
Homo sapiens [22] = species: Homo sapiens; experiment: Selectivity ratio of IC50 for PI3Kdelta (unknown origin) to recombinant human VPS34
[23] = Tmax in C57BL/6 mouse at 10 mg/kg, po; assay type: ADME, organism-based; details: in vivo; summary of the method: as §1
[24] = Half life in C57BL/6 mouse at 2 mg/kg, iv; assay type: ADME, organism-based; details: in vivo; summary of the method: as §1
Homo sapiens [25] = species: Homo sapiens; experiment: Selectivity ratio of IC50 for PI3Kalpha (unknown origin) to recombinant human VPS34
Mus musculus [26] = experiment: Systemic clearance in C57BL/6 mouse at 10 mg/kg, po relative to hepatic blood flow; assay type: ADME, organism-based, Liver; details: in vivo; summary of the method: as §1
[27] = Systemic clearance in C57BL/6 mouse at 10 mg/kg, po; assay type: ADME, organism-based; details: in vivo; summary of the method: as §1
[28] = AUC (0 to infinity) in C57BL/6 mouse at 10 mg/kg, po; assay type: ADME, organism-based; set-up: dose 10 mg/kg, route oral, time infinity; details: in vivo; summary of the method: as §1
Mus musculus [29] = experiment: Inhibition of autophagy in athymic nude mouse xenografted with human RKO cells assessed as accumulation of LC3-2 protein at 50 mg/kg, po bid for 7 days by SDS-PAGE analysis; assay type: functional, organism-based; details: TDE = time-dependent effect
Summary of the method: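 Nude mice bearing RKO colon cancer tumors were dosed orally at 50 mg/kg twice daily (BID) for 7 days. LC3-II in tumor samples was followed over time by immunoblot, one lane per individual mouse.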

Homo sapiens [30] = species: Homo sapiens; experiment: Selectivity ratio of IC50 for PI3Kgamma (unknown origin) to recombinant human VPS34
Homo sapiens [31] = species: Homo sapiens; experiment: Selectivity ratio of IC50 for PI3Kbeta (unknown origin) to recombinant human VPS34

SMILES: Nc1ncc(-c2ccnc(Nc3ccncc3)n2)c(CC2CC2)n1
- inhibition [1]: Active
- inhibition [2]: Active
- inhibition [3]: Active
- inhibition [4]: Active
- inhibition [5]: Active
- CLint scaled [6]: 72.8 mL/min/kg

SMILES: c1cc(Nc2nccc(-c3cncnc3CC3CC3)n2)ccn1
- IC50 [7]: 330 nM
- IC50 [8]: > 9100 nM
- IC50 [9]: 210 nM
- CLint scaled [6]: 69.9 mL/min/kg

SMILES: CNc1ncc(-c2ccnc(Nc3ccncc3)n2)c(CC2CC2)n1
- IC50 [10]: > 9100 nM
- IC50 [7]: 14 nM
- IC50 [11]: 1900 nM
- IC50 [8]: 2900 nM
- IC50 [12]: 6800 nM
- CLint scaled [6]: 86.7 mL/min/kg

SMILES: CNc1ncc(-c2ccnc(N[C@H]3CC[C@H](O)CC3)n2)c(CC2CC2)n1
- IC50 [10]: > 9100 nM
- IC50 [11]: 8500 nM
- IC50 [8]: 7000 nM
- IC50 [12]: 6200 nM
- IC50 [13]: 3800 nM
- CLint scaled [6]: 82.6 mL/min/kg

SMILES: CC(C)(O)CNc1ncc(-c2ccnc(Nc3ccncc3)n2)c(CC2CC2)n1
- Vd [14]: 1.5 L/kg
- inhibition [15]: Active
- bioavailability [16]: 47%
- AUC(0-inf) [17]: 2.85 µM·h
- inhibition [1]: Active
- Activity (RKO): inactive
- clearance [18]: 30 mL/min/kg
- inhibition [19]: Active
- Cmax [20]: 2990 nM
- IC50 [7]: 25 nM
- inhibition [2]: Active
- inhibition [3]: Active
- Ratio IC50 (Homo sapiens [21]): 10
- Ratio IC50 (Homo sapiens [22]): 40
- Tmax [23]: 42 min
- half-life [24]: 72 min
- inhibition [4]: Active
- Ratio IC50 (Homo sapiens [25]): > 100
- CL (Mus musculus [26]): 33%
- CL/F [27]: 30 mL/min/kg
- IC50 [8]: 820 nM
- inhibition [5]: Active
- AUC(0-inf) [28]: 6.73 µM·h
- inhibition (Mus musculus [29]): tde
- Ratio IC50 (Homo sapiens [30]): > 100
- Ratio IC50 (Homo sapiens [31]): > 100
- CLint scaled [6]: 63.2 mL/min/kg

SMILES: CC(C)(C)CNc1ncc(-c2ccnc(Nc3ccncc3)n2)c(CC2CC2)n1
- IC50 [8]: 500 nM
- CLint scaled [6]: 67 mL/min/kg

SMILES: CNc1ncc(-c2ccnc(Nc3ccccc3)n2)c(CC2CC2)n1
- IC50 [9]: 290 nM

SMILES: COc1ncc(-c2ccnc(Nc3ccncc3)n2)c(CC2CC2)n1
- IC50 [8]: 8500 nM
- CLint scaled [6]: 84.7 mL/min/kg

SMILES: c1ccc(CNc2ncc(-c3ccnc(Nc4ccncc4)n3)c(CC3CC3)n2)cc1
- IC50 [8]: 3700 nM
- CLint scaled [6]: 74.8 mL/min/kg

SMILES: CC(C)(C)Nc1ncc(-c2ccnc(Nc3ccncc3)n2)c(CC2CC2)n1
- IC50 [8]: 740 nM
- CLint scaled [6]: 85.5 mL/min/kg

SMILES: CNc1ncc(-c2ccnc(NC3CCCCC3)n2)c(CC2CC2)n1
- IC50 [9]: 3400 nM

SMILES: CNc1ncc(-c2ccnc(Nc3cnc4ccccc4c3)n2)c(CC2CC2)n1
- IC50 [9]: 130 nM

SMILES: CNc1ncc(-c2ccnc(NCCCO)n2)c(CC2CC2)n1
- IC50 [9]: 6300 nM

SMILES: CNc1ncc(-c2ccnc(N[C@H]3CC[C@H](N)CC3)n2)c(CC2CC2)n1
- IC50 [9]: 410 nM

SMILES: c1cc(Nc2nccc(-c3cnc(NC4CCOCC4)nc3CC3CC3)n2)ccn1
- IC50 [7]: 270 nM
- IC50 [8]: 4200 nM
- IC50 [9]: 240 nM
- CLint scaled [6]: 65.8 mL/min/kg
